Calls of active or inactive are those of the source. The rule behind the calls is not given here.
Key:
[1] = target: T1, Polyunsaturated fatty acid 5-lipoxygenase (Homo sapiens, UniProt P09917); assay: Inhibition of […] human PBML assessed as inhibition of A23187-induced LTB4 production preincubated for 15 mins measured after 15 mins by enzyme immunoassay
T1 sequence (P09917 whole entry): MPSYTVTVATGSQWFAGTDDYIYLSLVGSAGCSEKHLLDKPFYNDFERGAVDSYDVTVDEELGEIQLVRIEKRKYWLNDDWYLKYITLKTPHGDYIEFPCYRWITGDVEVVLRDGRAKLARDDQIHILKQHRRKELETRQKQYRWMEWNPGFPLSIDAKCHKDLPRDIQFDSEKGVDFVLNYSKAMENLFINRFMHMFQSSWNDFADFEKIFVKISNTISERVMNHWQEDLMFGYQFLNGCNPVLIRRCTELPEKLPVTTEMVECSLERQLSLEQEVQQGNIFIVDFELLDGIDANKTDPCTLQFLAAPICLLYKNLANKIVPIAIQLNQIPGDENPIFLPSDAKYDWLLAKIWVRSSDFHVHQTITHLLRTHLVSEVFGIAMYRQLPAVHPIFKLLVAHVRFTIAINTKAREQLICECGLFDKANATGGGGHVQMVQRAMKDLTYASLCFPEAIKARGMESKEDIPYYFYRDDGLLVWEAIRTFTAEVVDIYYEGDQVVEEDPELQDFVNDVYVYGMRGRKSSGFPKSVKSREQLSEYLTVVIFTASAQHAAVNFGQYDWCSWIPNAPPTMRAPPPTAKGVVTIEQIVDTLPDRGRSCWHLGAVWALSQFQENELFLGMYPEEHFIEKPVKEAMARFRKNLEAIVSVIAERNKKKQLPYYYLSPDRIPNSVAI

[2] = target: T2, Prostaglandin G/H synthase 2 (Homo sapiens, UniProt P35354); assay: Inhibition of human recombinant COX2 expressed in Sf21 cells assessed as conversion of arachidonic acid to PGE2 preincubated for 15 mins measured after 5 mins by enzyme immunoassay
T2 sequence (P35354 whole entry): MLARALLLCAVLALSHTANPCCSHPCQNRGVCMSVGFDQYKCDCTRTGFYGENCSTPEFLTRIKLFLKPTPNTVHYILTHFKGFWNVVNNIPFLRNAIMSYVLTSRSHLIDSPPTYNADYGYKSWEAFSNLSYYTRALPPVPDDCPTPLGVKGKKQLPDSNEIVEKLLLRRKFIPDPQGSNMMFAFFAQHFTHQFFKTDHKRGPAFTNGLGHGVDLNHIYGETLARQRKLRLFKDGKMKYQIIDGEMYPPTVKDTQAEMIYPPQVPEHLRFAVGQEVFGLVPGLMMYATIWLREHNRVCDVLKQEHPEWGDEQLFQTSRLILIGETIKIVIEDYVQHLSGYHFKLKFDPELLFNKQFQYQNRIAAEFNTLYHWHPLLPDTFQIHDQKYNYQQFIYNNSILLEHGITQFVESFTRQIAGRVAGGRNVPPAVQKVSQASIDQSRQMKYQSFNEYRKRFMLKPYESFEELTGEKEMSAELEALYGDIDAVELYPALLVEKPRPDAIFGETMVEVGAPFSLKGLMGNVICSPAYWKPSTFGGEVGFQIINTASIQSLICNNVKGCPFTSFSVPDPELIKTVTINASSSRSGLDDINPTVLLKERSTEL

[3] = target: T3, Polyunsaturated fatty acid 5-lipoxygenase (Homo sapiens) (UniProt P09917); assay: Inhibition of […] human 5-LOX in human PBML assessed as inhibition of A23187-induced LTB4 production at 10 uM preincubated for 15 mins measured after 15 mins by enzyme immunoassay
T3 sequence (whole entry): T1 sequence (P09917 whole entry)
Method in brief: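 Human PBML (5 × 10⁶ cells/mL) in HBSS pH 7.4 preincubated with compound 15 min at 37 °C. Calcium ionophore A23187 (30) then added, 15 min at 37 °C, and reaction stopped with 1 N HCl.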

[4] = target: T4, Prostaglandin G/H synthase 2 (Homo sapiens) (UniProt P35354); assay: Inhibition of human recombinant COX2 expressed in Sf21 cells assessed as conversion of arachidonic acid to PGE2 at 10 uM preincubated for 15 mins measured after 5 mins by enzyme immunoassay
T4 sequence (whole entry): T2 sequence (P35354 whole entry)
Method in brief: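 Human recombinant COX-2 (Sf21-expressed, 0.11 U) preincubated with compound 15 min at 37 °C in Tris–HCl pH 7.7 containing 1 mM glutathione, phenol and hematin. Reaction started with 0.3 arachidonic acid. Run by a contract lab.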

Rattus norvegicus [5] = assay: Antiinflammatory activity in Wistar rat assessed as inhibition of carrageenan-induced paw edema at 10 mg/kg, ip administered 30 mins before carrageenan challenge measured after 3 hrs relative to vehicle treated control; format: functional; settings: route intraperitoneal
Method in brief: (§1)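 Male Wistar rats, held at 20–24 °C and 50–80% humidity on 12 h light/dark for at least three days, with chow and water unless fasted. Test article given IP at 10, 30 or 100 mg/kg in 1% Tween 80/0.9% NaCl, dosing volume 5 mL/kg, 30 min before intraplantar carrageenan (0.1 mL of 1% suspension) into the right hind paw. Edema read by plethysmometer at 3 h; inhibition taken relative to vehicle group.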

Rattus norvegicus [6] = assay: Antiinflammatory activity in Wistar rat assessed as inhibition of carrageenan-induced paw edema at 100 mg/kg, ip administered 30 mins before carrageenan challenge measured after 3 hrs relative to vehicle treated control; format: functional; settings: route intraperitoneal; method in brief: as §1
Rattus norvegicus [7] = assay: Antiinflammatory activity in Wistar rat assessed as inhibition of carrageenan-induced paw edema at 30 mg/kg, ip administered 30 mins before carrageenan challenge measured after 3 hrs relative to vehicle treated control; format: functional; settings: route intraperitoneal; method in brief: as §1
Rattus norvegicus [8] = assay: Antiinflammatory activity in ip dosed Wistar rat assessed as inhibition of carrageenan-induced paw edema administered 30 mins before carrageenan challenge measured after 3 hrs; format: functional, organism-based; method in brief: as §1
Rattus norvegicus [9] = assay: Antiinflammatory activity in Wistar rat assessed as inhibition of carrageenan-induced paw edema at 150 mg/kg, po administered 1 hr before carrageenan challenge measured after 3 hrs relative to vehicle treated control; format: functional
Method in brief: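 Male Wistar rats given aspirin orally at 150 mg/kg, 1 h before intraplantar carrageenan (0.1 mL of 1% suspension) into the right hind paw. Hind paw edema read by plethysmometer 3 h after carrageenan; reduction taken relative to vehicle group.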

Row | Compound | IC50 [1] [µM] | inhibition [3] | inhibition [4] | also measured
1 | O=[N+]([O-])c1ccc2c(c1)S(=O)(=O)N=S2c1ccc(-c2ccccc2)cc1 (stereo not drawn) | 0.15 |  |  | IC50 [2]: 0.5 µM
2 | CCc1ccc(S2=NS(=O)(=O)c3ccc(S(N)(=O)=O)cc32)cc1 (stereo not drawn) |  | 7% | inactive | 
3 | O=[N+]([O-])c1ccc2c(c1)S(=O)(=O)N=S2c1ccncc1 (stereo not drawn) |  | 17% | 15% | 
4 | NS(=O)(=O)c1ccc2c(c1)S(c1ccc(Cl)c(Cl)c1)=NS2(=O)=O (stereo not drawn) |  | inactive | 14% | 
5 | CC(C)(C)c1ccc(S2=NS(=O)(=O)c3cc([N+](=O)[O-])ccc32)cc1 (stereo not drawn) | 0.3 |  |  | inhibition in vivo at 10 mg/kg (Rattus norvegicus [5]): 14%; inhibition in vivo at 100 mg/kg (Rattus norvegicus [6]): 65%; IC50 [2]: 0.27 µM; inhibition in vivo at 30 mg/kg (Rattus norvegicus [7]): 27%; inhibition (Rattus norvegicus [8]): Dose-dependent effect
6 | NS(=O)(=O)c1ccc2c(c1)S(c1ccc(Cl)cc1)=NS2(=O)=O (stereo not drawn) |  | 19% | inactive | 
7 | Cc1ccc(S2=NS(=O)(=O)c3ccc(S(N)(=O)=O)cc32)cc1C (stereo not drawn) |  | inactive | 15% | 
8 | COc1cc(OC)cc(OCCS2=NS(=O)(=O)c3cc([N+](=O)[O-])ccc32)c1 (stereo not drawn) | 3.7 |  | 35% | 
9 | COc1ccc(S2=NS(=O)(=O)c3cc([N+](=O)[O-])ccc32)cc1 (stereo not drawn) | 0.35 |  |  | IC50 [2]: 0.88 µM
10 | O=S1(=O)N=S(c2ccc(Br)cc2)c2ccccc21 (stereo not drawn) |  | 33% | 2% | 
11 | CC(=O)Oc1ccccc1C(=O)O [ASPIRIN] |  |  |  | inhibition in vivo at 150 mg/kg (Rattus norvegicus [9]): 38%
12 | NS(=O)(=O)c1ccc2c(c1)S(c1ccc(F)cc1F)=NS2(=O)=O (stereo not drawn) |  | inactive | inactive | 
13 | Cc1ccc(S2=NS(=O)(=O)c3ccc(S(N)(=O)=O)cc32)cc1 (stereo not drawn) |  | 9% | 2% | 
14 | Cc1ccc(S2=NS(=O)(=O)c3ccc(S(N)(=O)=O)cc32)c(C)c1 (stereo not drawn) |  | inactive | inactive | 
15 | COC(=O)c1ccc2c(c1)S(=O)(=O)N=S2c1ccc(Br)cc1 (stereo not drawn) | 4.1 |  | 33% | 
16 | COc1ccc(S2=NS(=O)(=O)c3ccc(S(N)(=O)=O)cc32)cc1 (stereo not drawn) |  | 21% | inactive | 
17 | Cc1ccc(C2=NS(=O)(=O)c3ccccc32)cc1 |  | 9% | 16% | 
18 | CC(C)(C)c1ccc(S2=NS(=O)(=O)c3ccc(S(N)(=O)=O)cc32)cc1 (stereo not drawn) |  | 25% | inactive | 
19 | CS(=O)(=O)c1ccc2c(c1)S(=O)(=O)N=S2c1ccc(Br)cc1 (stereo not drawn) | 13.5 |  |  | IC50 [2]: 1.8 µM
20 | CCc1ccc(S2=NS(=O)(=O)c3cc([N+](=O)[O-])ccc32)cc1 (stereo not drawn) | 0.18 |  |  | IC50 [2]: 1.7 µM
21 | NS(=O)(=O)c1ccc2c(c1)S(c1ccc(F)cc1)=NS2(=O)=O (stereo not drawn) |  | 9% | 2% | 
22 | COC1(c2cc(F)cc(OCCS3=NS(=O)(=O)c4cc([N+](=O)[O-])ccc43)c2)CCOCC1 (stereo not drawn) |  | 25% | 25% | 

Row | Compound | IC50 [1] [µM] | inhibition [3] | inhibition [4] | also measured
23 | NS(=O)(=O)c1cc2c(cc1Cl)S(c1ccc(Br)cc1)=NS2(=O)=O (stereo not drawn) | 25.8 |  |  | IC50 [2]: 2.3 µM
24 | CC(C)c1ccc(S2=NS(=O)(=O)c3ccc(S(N)(=O)=O)cc32)cc1 (stereo not drawn) |  | 19% | 10% | 
25 | CC(C)c1ccc(S2=NS(=O)(=O)c3cc(S(N)(=O)=O)ccc32)cc1 (stereo not drawn) |  | 42% | 44% | 
26 | O=S1(=O)N=C(c2ccc(Br)cc2)c2ccccc21 |  | 11% | 0% | 
27 | O=[N+]([O-])c1ccc2c(c1)S(=O)(=O)N=S2c1ccc(C(F)(F)F)cc1 (stereo not drawn) | 3.09 |  |  | IC50 [2]: 2.99 µM
28 | NS(=O)(=O)c1ccc2c(c1)S(c1ccc(Br)cc1)=NS2(=O)=O (stereo not drawn) |  | 14% |  | 
29 | COc1ccc(S2=NS(=O)(=O)c3cc([N+](=O)[O-])ccc32)cc1OC (stereo not drawn) | 0.68 |  | 15% | 
30 | Cc1ccc2c(c1)S(=O)(=O)N=S2c1ccc(Br)cc1 (stereo not drawn) | 6.05 |  | 14% | 
31 | CCc1ccc(S2=NS(=O)(=O)c3cc(S(C)(=O)=O)ccc32)cc1 (stereo not drawn) |  | 35% | 43% | 
32 | NS(=O)(=O)c1ccc2c(c1)S(c1ccc(C(F)(F)F)cc1)=NS2(=O)=O (stereo not drawn) |  | 37% | inactive | 
33 | NC(=O)c1ccc2c(c1)S(=O)(=O)N=S2c1ccc(Br)cc1 (stereo not drawn) |  | 15% | 0% | 
34 | CC(C)(C)c1ccc(S2=NS(=O)(=O)c3cc(S(N)(=O)=O)ccc32)cc1 (stereo not drawn) |  | 23% | 21% | 
35 | NS(=O)(=O)c1ccc2c(c1)S(=O)(=O)N=S2c1ccc(-c2ccccc2)cc1 (stereo not drawn) | 3.45 |  | 31% | 
36 | COc1ccc(S2=NS(=O)(=O)c3ccc(S(N)(=O)=O)cc32)cc1OC (stereo not drawn) |  | inactive | 6% | 
37 | CCc1ccc(C2=NS(=O)(=O)c3cc(S(N)(=O)=O)ccc32)cc1 |  | 8% | 0% | 
38 | O=S1(=O)N=S(c2ccccc2)c2ccccc21 (stereo not drawn) |  | 14% | 0% | 
39 | CC(C)c1ccc(S2=NS(=O)(=O)c3cc([N+](=O)[O-])ccc32)cc1 (stereo not drawn) | 0.36 |  |  | IC50 [2]: 0.73 µM
40 | NS(=O)(=O)c1ccc2c(c1)S(c1ccc(Cl)cc1Cl)=NS2(=O)=O (stereo not drawn) |  | inactive | 9% | 
41 | O=C(O)c1ccc2c(c1)S(=O)(=O)N=S2c1ccc(Br)cc1 (stereo not drawn) |  | 2% | 7% | 
42 | NS(=O)(=O)c1ccc2c(c1)S(c1cccc(Br)c1)=NS2(=O)=O (stereo not drawn) |  | 28% | 7% | 
43 | NS(=O)(=O)c1ccc2c(c1)S(=O)(=O)N=S2c1ccc(Br)cc1 (stereo not drawn) | 91.1 |  | 0% | 

Reference: ChEMBL document CHEMBL1914427, “Design, synthesis and biological evaluation of benzo[1.3.2]dithiazolium ylide 1,1-dioxide derivatives as potential dual cyclooxygenase-2/5-lipoxygenase inhibitors” (Bioorg Med Chem, 2011)
